How the values were obtained:
Type in all cases: functional
[1] = tested on: Mus musculus; assay: Evaluated for hypothermic activity in mice at a dose of 3 mg/Kg.
Procedure, shortened: (§1)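 Mice dosed by tail-vein injection (0.1 mL/10 g) in ethanol/emulphor/saline (1:1:18). Body temperature change (°C) measured by previously reported methods. Vehicle and Δ9-THC positive controls run each day. Mean ± SEM; ANOVA with Dunnett's t test versus control, p < 0.05 two-tailed.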

[2] = tested on: Mus musculus; assay: Evaluated for reduction in spontaneous locomotor activity in mice, at a dose of 0 mg/Kg
Procedure, shortened: (§2)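 Tail-vein injection in mice (0.1 mL/10 g; ethanol/emulphor/saline 1:1:18). Spontaneous locomotor activity counted as counts/10 min, per previously reported methods. Daily vehicle and Δ9-THC positive controls. Mean ± SEM; ANOVA with Dunnett's t test, p < 0.05 two-tailed.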

[3] = tested on: Mus musculus; assay: Evaluated for catalepsy activity in mice and percentage immobility was determined at a concentration of 5 mg/Kg.
Procedure, shortened: (§3)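 Mice, single tail-vein injection (0.1 mL/10 g) in ethanol/emulphor/saline (1:1:18). Catalepsy scored by ring test as % immobility, per previously reported methods. Vehicle and Δ9-THC positive-control groups run in each daily experiment. Mean ± SEM; ANOVA with Dunnett's t test versus control, p < 0.05 two-tailed.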

[4] = tested on: Mus musculus; assay: Evaluated for reduction in spontaneous locomotor activity in mice at a dose of 3 mg/Kg; procedure, shortened: as §2
[5] = tested on: Mus musculus; assay: Tail-flick latency was determined at a concentration of 0 mg/Kg.
Procedure, shortened: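 Antinociception in mice by tail-flick latency (s), per previously reported methods, after tail-vein injection (0.1 mL/10 g) in ethanol/emulphor/saline (1:1:18). Vehicle and Δ9-THC controls run daily. Mean ± SEM; ANOVA with Dunnett's t test, p < 0.05 two-tailed.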

[6] = tested on: Mus musculus; assay: Tail-flick latency was determined at a concentration of 3 mg/Kg.
Procedure, shortened: (§4)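 Mice, drug suspended in ethanol/emulphor/saline (1:1:18) and given by tail-vein injection (0.1 mL/10 g). Antinociception measured as tail-flick latency (s). Vehicle and Δ9-THC positive controls run in each daily experiment. Data given as mean ± SEM. ANOVA with Dunnett's t test against control, p < 0.05 (two-tailed).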

[7] = tested on: Mus musculus; assay: Evaluated for reduction in spontaneous locomotor activity in mice at a dose of 5 mg/Kg; procedure, shortened: as §2
[8] = tested on: Mus musculus; assay: Evaluated for catalepsy activity in mice and percentage immobility was determined at a concentration of 3 mg/kg.; procedure, shortened: as §3
[9] = tested on: Mus musculus; assay: Evaluated for catalepsy activity in mice and percentage immobility was determined at a concentration of 0 mg/Kg.; procedure, shortened: as §3
[10] = tested on: Mus musculus; assay: Evaluated for hypothermic activity in mice at a dose of 5 mg/Kg.; procedure, shortened: as §1
[11] = tested on: Mus musculus; assay: Evaluated for hypothermic activity in mice at a dose of 0 mg/Kg.; procedure, shortened: as §1
[12] = tested on: Mus musculus; assay: Tail-flick latency was determined at a concentration of 5 mg/Kg.; procedure, shortened: as §4
[13] = tested on: Mus musculus; assay: Tail-flick latency was determined at a concentration of 50 mg/Kg.; procedure, shortened: as §4
[14] = tested on: Mus musculus; assay: Evaluated for reduction in spontaneous locomotor activity in mice at a dose of 50 mg/Kg; procedure, shortened: as §2
[15] = tested on: Mus musculus; assay: Tail-flick latency was determined at a concentration of 0 ug/Kg administered intraventricularly
Procedure, shortened: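 Tail-flick latency (s) in mice after intraventricular injection (5 μL) of ethanol/emulphor/saline (1:1:18) vehicle, measured by previously reported methods. Mean ± SEM; ANOVA with Dunnett's t test, p < 0.05 two-tailed.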

[16] = tested on: Mus musculus; assay: Evaluated for hypothermic activity in mice at a dose of 150 ug/Kg administered intraventricularly
Procedure, shortened: (§5)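 Intraventricular injection in mice, 5 μL volume, in ethanol/emulphor/saline (1:1:18) vehicle. Change in body temperature (°C) recorded by previously reported methods, with vehicle and Δ9-THC controls. Mean ± SEM; ANOVA with Dunnett's t test versus control, p < 0.05 two-tailed.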

[17] = tested on: Mus musculus; assay: Evaluated for reduction in spontaneous locomotor activity in mice, at a dose of 0 ug/Kg administered intraventricularly
Procedure, shortened: (§6)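 Mice given intraventricular injection of 5 μL in ethanol/emulphor/saline (1:1:18). Spontaneous locomotor activity recorded as counts/10 min by previously reported methods, alongside vehicle and Δ9-THC controls. Mean ± SEM; ANOVA with Dunnett's t test, p < 0.05 two-tailed.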

[18] = tested on: Mus musculus; assay: Evaluated for hypothermic activity in mice at a dose of 50 mg/Kg.; procedure, shortened: as §1
[19] = tested on: Mus musculus; assay: Evaluated for hypothermic activity in mice at a dose of 0 ug/Kg administered intraventricularly; procedure, shortened: as §5
[20] = tested on: Mus musculus; assay: Evaluated for catalepsy activity in mice and percentage immobility was determined at a concentration of 50 mg/Kg.; procedure, shortened: as §3
[21] = tested on: Mus musculus; assay: Evaluated for reduction in spontaneous locomotor activity in mice at a dose of 150 ug/Kg administered intraventricularly; procedure, shortened: as §6
[22] = tested on: Mus musculus; assay: Tail-flick latency was determined at a concentration of 150 ug/Kg administered intraventricularly
Procedure, shortened: (§7)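 Mice, injected intraventricularly in 5 μL of ethanol/emulphor/saline (1:1:18) vehicle. Doses given as μg amounts. Antinociception read as tail-flick latency (s), alongside vehicle control. Values reported as mean ± SEM. ANOVA with Dunnett's t test versus control, significance at p < 0.05 (two-tailed).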

[23] = tested on: Mus musculus; assay: Tail-flick latency was determined at a concentration of 100 mg/Kg.; procedure, shortened: as §4
[24] = tested on: Mus musculus; assay: Evaluated for reduction in spontaneous locomotor activity in mice at a dose of 100 mg/Kg; procedure, shortened: as §2
[25] = tested on: Mus musculus; assay: Evaluated for hypothermic activity in mice at a dose of 100 mg/Kg.; procedure, shortened: as §1
[26] = tested on: Mus musculus; assay: Evaluated for catalepsy activity in mice and percentage immobility was determined at a concentration of 100 mg/Kg.; procedure, shortened: as §3
[27] = tested on: Mus musculus; assay: Evaluated for reduction in spontaneous locomotor activity in mice at a dose of 0.3 mg/Kg; procedure, shortened: as §2
[28] = tested on: Mus musculus; assay: Tail-flick latency was determined at a concentration of 0.3 mg/Kg.; procedure, shortened: as §4
[29] = tested on: Mus musculus; assay: Evaluated for reduction in spontaneous locomotor activity in mice, at a dose of 30 mg/Kg; procedure, shortened: as §2
[30] = tested on: Mus musculus; assay: Tail-flick latency was determined at a concentration of 30 mg/Kg.; procedure, shortened: as §4
[31] = tested on: Mus musculus; assay: Tail-flick latency was determined at a concentration of 6 mg/Kg.; procedure, shortened: as §4
[32] = tested on: Mus musculus; assay: Evaluated for reduction in spontaneous locomotor activity in mice, at a dose of 50 ug/Kg administered intraventricularly; procedure, shortened: as §6
[33] = tested on: Mus musculus; assay: Evaluated for catalepsy activity in mice and percentage immobility was determined at a concentration of 30 mg/Kg.; procedure, shortened: as §3
[34] = tested on: Mus musculus; assay: Evaluated for catalepsy activity in mice and percentage immobility was determined at a concentration of 0.3 mg/Kg.; procedure, shortened: as §3
[35] = tested on: Mus musculus; assay: Evaluated for reduction in spontaneous locomotor activity in mice, at a dose of 3 mg/Kg; procedure, shortened: as §2
[36] = tested on: Mus musculus; assay: Evaluated for hypothermic activity in mice at a dose of 0.3 mg/Kg.; procedure, shortened: as §1
[37] = tested on: Mus musculus; assay: Evaluated for catalepsy activity in mice and percentage immobility was determined at a concentration of 6 mg/Kg.; procedure, shortened: as §3
[38] = tested on: Mus musculus; assay: Tail-flick latency was determined at a concentration of 100 ug/Kg administered intraventricularly
[39] = tested on: Mus musculus; assay: Evaluated for hypothermic activity in mice at a dose of 100 ug/Kg administered intraventricularly; procedure, shortened: as §5
[40] = tested on: Mus musculus; assay: Evaluated for hypothermic activity in mice at a dose of 30 mg/Kg.; procedure, shortened: as §1
[41] = tested on: Mus musculus; assay: Evaluated for reduction in spontaneous locomotor activity in mice, at a dose of 150 ug/Kg administered intraventricularly; procedure, shortened: as §6
[42] = tested on: Mus musculus; assay: Evaluated for reduction in spontaneous locomotor activity in mice, at a dose of 100 ug/Kg administered intraventricularly; procedure, shortened: as §6
[43] = tested on: Mus musculus; assay: Tail-flick latency was determined at a concentration of 50 ug/Kg administered intraventricularly; procedure, shortened: as §7
[44] = tested on: Mus musculus; assay: Evaluated for reduction in spontaneous locomotor activity in mice, at a dose of 6 mg/Kg; procedure, shortened: as §2
[45] = tested on: Mus musculus; assay: Evaluated for catalepsy activity in mice and percentage immobility was determined at a concentration of 3 mg/Kg.; procedure, shortened: as §3
[46] = tested on: Mus musculus; assay: Evaluated for hypothermic activity in mice at a dose of 6 mg/Kg.; procedure, shortened: as §1
[47] = tested on: Mus musculus; assay: Evaluated for hypothermic activity in mice at a dose of 50 ug/Kg administered intraventricularly; procedure, shortened: as §5

CCCCCc1cc(O)c2c(c1)OC(C)(CNCC)[C@@H]1CC=C(C)CC21 (stereo partly specified)
Temperature [1]: -1.5 °C
Spont activity [2]: 52 Counts 10min-1
Immobility [3]: 16%
Spont activity [4]: 35 Counts 10min-1
Tail flick latency [5]: 1 s
Tail flick latency [6]: <2.8 s
Spont activity [7]: 35 Counts 10min-1
Immobility [8]: 20%
Immobility [9]: 13%
Temperature [10]: -0.7 °C
Temperature [11]: -0.9 °C
Tail flick latency [12]: 2.2 s

CCCCCc1cc(O)c2c(c1)OC(C)(C)[C@@H]1CC=C(CN(CCCl)CCCl)CC21 (stereo partly specified)
Spont activity [2]: 56 Counts 10min-1
Tail flick latency [13]: -0.6 s
Spont activity [14]: <27 Counts 10min-1
Tail flick latency [5]: 0.7 s
Tail flick latency [15]: 0.2 s
Temperature [16]: -1.7 °C
Spont activity [17]: 87 Counts 10min-1
Temperature [18]: <-3.8 °C
Immobility [9]: 4%
Temperature [19]: -1.5 °C
Temperature [11]: -0.8 °C
Immobility [20]: <24%
Spont activity [21]: 70 Counts 10min-1
Tail flick latency [22]: 0 s

C=C(C)[C@@H]1CCC(C)=CC1c1c(O)cc(O)cc1CCCCC (stereo partly specified)
Spont activity [2]: 45 Counts 10min-1
Tail flick latency [23]: 0.8 s
Tail flick latency [5]: 0.2 s
Spont activity [24]: 57 Counts 10min-1
Temperature [25]: -3.5 °C
Immobility [9]: 4%
Immobility [26]: <30%
Temperature [11]: -1.4 °C

CCCCCc1cc(O)c2c(c1)OC(C)(C)[C@@H]1CCC(C)=C[C@@H]21 [DRONABINOL]
Spont activity [27]: 70 Counts 10min-1
Tail flick latency [28]: <2 s
Spont activity [29]: <7 Counts 10min-1
Temperature [1]: <-2.4 °C
Spont activity [2]: 54 Counts 10min-1
Tail flick latency [30]: <5.1 s
Tail flick latency [5]: 0.6 s
Tail flick latency [31]: <4.9 s
Tail flick latency [15]: -0.2 s
Temperature [16]: <-5.5 °C
Spont activity [17]: 103 Counts 10min-1
Spont activity [32]: 46 Counts 10min-1
Immobility [33]: <57%
Tail flick latency [6]: <2.9 s
Immobility [34]: 9%
Spont activity [35]: <30 Counts 10min-1
Temperature [36]: -1 °C
Immobility [9]: 8%
Immobility [37]: <42%
Temperature [19]: -2.2 °C
Tail flick latency [38]: <2.3 s
Temperature [39]: -3.6 °C
Temperature [11]: -1.1 °C
Temperature [40]: <-5.1 °C
Spont activity [41]: <33 Counts 10min-1
Spont activity [42]: <41 Counts 10min-1
Tail flick latency [43]: <1.6 s
Spont activity [44]: <23 Counts 10min-1
Immobility [45]: <25%
Tail flick latency [22]: <4 s
Temperature [46]: <-2.9 °C
Temperature [47]: -2.3 °C
